In PMC4277744 (European journal of medicinal chemistry, 2014):
Read-outs that look alike come from different tables or passages of the source. Blank lines part the entries; values can stand above or below the compound they belong to.

Assays:
[1] = Stability of ninhydrin adduct in aqueous buffer monitored by 1H NMR; type: physicochemical; settings: after one hour, pH 8, D2O, 10 mM phosphate buffer
[2] = cited from earlier work
[3] = target: T1, catalytic domain of KDM4A (Homo sapiens, UniProt O75164); assay: Fluorescence-based; type: biochemical; settings: FluoZin-3 dye measures unbound zinc; ebselen positive control
T1 sequence (O75164 142-308 limits assumed): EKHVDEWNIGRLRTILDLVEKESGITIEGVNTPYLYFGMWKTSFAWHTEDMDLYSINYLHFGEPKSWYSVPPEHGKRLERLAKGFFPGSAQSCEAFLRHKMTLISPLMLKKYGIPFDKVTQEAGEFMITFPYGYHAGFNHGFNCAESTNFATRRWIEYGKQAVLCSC

[4] = target: CH1 domain of p300 (Homo sapiens, UniProt Q09472); assay: Fluorescence-based assay for release of Zn; type: biochemical; settings: high basal levels of Zn(II), poorer resolution
[5] = system: HeLa cell; assay: HeLa cell viability assay; settings: after 48 h
[6] = target: HIF-1α (785-826)/p300 CH1 domain (323-423) (Homo sapiens, UniProt Q09472); assay: ELISA competition assay for disrupting HIF-1α/p300 binding; settings: read-out: IC50, HIF-1α/p300 interaction, 1% DMSO
In short: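 Assay wells held 1% DMSO. Each determination ran in triplicate and is reported with ±SD.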

[7] = system: HeLa cell
[8] = target: p300 CH1 (Homo sapiens) (UniProt Q09472); settings: cited from earlier work
Sequence of p300 CH1 (Homo sapiens) (Q09472 331-417): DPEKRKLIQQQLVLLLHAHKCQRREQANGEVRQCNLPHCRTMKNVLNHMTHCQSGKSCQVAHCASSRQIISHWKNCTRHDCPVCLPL

Sequence of CH1 domain of p300 (Q09472 331-417 limits assumed): as the sequence (Q09472 331-417) above
Sequence of HIF-1α C-TAD (Q16665 783-826): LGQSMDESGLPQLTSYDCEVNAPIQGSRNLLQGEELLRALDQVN
Sequence of HIF-1α (785-826)/p300 CH1 domain (323-423) (Q09472 323-423): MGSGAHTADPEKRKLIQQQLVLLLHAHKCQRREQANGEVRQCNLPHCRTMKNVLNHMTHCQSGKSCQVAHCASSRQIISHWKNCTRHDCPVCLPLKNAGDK

Compound: O=C1c2ccccc2C(=O)c2ccccc21 [compound 7, anthraquinone]
half wave potential (E1/2) [2]: -1.26 V

Compound: O=C1C=CC(=O)c2ccccc21 [compound 8, naphthoquinone]
Zn(II) ion ejection from KDM4A [3]: caused Zn(II) ion loss
Zn(II) ion release from CH1 domain of p300 [4]: dose- and time-dependent increases in fluorescence
half wave potential (E1/2) [2]: -1.03 V
cytotoxicity in HeLa cell viability assay [5]: significant dose-dependent cytotoxicity

Compound: c1ccc(SSc2ccccn2)nc1 [compound 13, Dipyridyldisulfide]
IC50 [6]: ~100 µM

Compound: O=C(NN1C(=O)c2ccccc2C1=O)c1ccccc1 [compound 21, N-(1,3-Dioxoisoindolin-2-yl)benzamide]
cytotoxicity in HeLa cell viability assay [7]: not cytotoxic

Compound: HIF-1α C-TAD (from UniProt Q16665)
Kd [8]: 0.007 µM

More lines, main results first:

hydrolysis to picolinamide and ninhydrin 23 [1]: 80%
Compound: O=C(NC1(O)C(=O)c2ccccc2C1=O)c1ccccn1 [compound 5, N-(2-Hydroxy-1,3-dioxo-2,3-dihydro-1H-inden-2-yl)picolinamide]

Zn(II) ion ejection from KDM4A [3]: caused Zn(II) ion loss
Compound: O=C(NC1(O)C(=O)c2ccccc2C1=O)c1cccnc1 [compound 16, N-(2-Hydroxy-1,3-dioxo-2,3-dihydro-1H-inden-2-yl)nicotinamide]

Zn(II) ion ejection from KDM4A [3]: caused Zn(II) ion loss
Compound: O=C1c2ccccc2C(=O)C1(O)O [compound 23, ninhydrin]
Zn(II) ion release from CH1 domain of p300 [4]: dose- and time-dependent increases in fluorescence
cytotoxicity in HeLa cell viability assay [7]: significant dose-dependent cytotoxicity
